Compound activity from PubChem BioAssay.
Compounds with a hit are over-represented: about 2.9% of the library has one in this group of screens.
SENP8 block-1: human SENP8 protease inhibitors, primary screen, biochemical, fluorescence, Nedd8 protein substrate, uHTS. recombinant SENP8. inhibition, % at 20 µM. actives 0.64% (n = 360,000); in the data active means inhibition mostly above about 40%, no sharp cut-off; inactive means mostly below about 27%
SENP7 inh: SENP7 protease inhibitors, primary screen, biochemical, luminescence, uHTS | Sentrin-specific protease 7 (Homo sapiens), Q9BQF6 | recombinant SENP7, Z-RLRGG-aminoluciferin luminescence, 40 min | inhibition, % at 5 µM | actives 1.5% (n = 330,000);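 active means inhibition above about 50% at the single test dose, limit read from the data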;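 further: plate controls were DMSO with enzyme for no effect and no enzyme buffer wells for full effect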
HSP90 refold inh: HSP90 inhibitors, primary screen, cell lysate, luminescence; Heat shock protein HSP 90 (rabbit reticulocyte lysate; luciferase refolding); Rabbit reticulocyte lysate, luciferase refolding luminescence, 3 h; inhibition, % at 5.6 µM; actives 0.91% (n = 290,000);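 active means inhibition above the screen-wide mean plus 3 SD, computed separately per campaign, cut at about 16% in these data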;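 further: 0% = DMSO wells and 100% = 60 µM geldanamycin wells; inhibitors lower the luminescence because luciferase stays unfolded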
SENP8 block-2: SENP8 protease inhibitors, primary screen, biochemical, luminescence | actives 1.2% (n = 330,000) | AID 2540, 2010 | inhibition, % at 10 µM | purified SENP8, Z-RLRGG-aminoluciferin cleavage | Sentrin-specific protease 8 (Homo sapiens), Q96LD8; in the data active means inhibition above about 50%
SENP6 inh: SENP6 protease inhibitors, primary screen, biochemical, luminescence, uHTS | Recombinant SENP6 catalytic domain, aminoluciferin luminescence | actives 1.8% (n = 330,000) | Sentrin-specific protease 6 (Homo sapiens), Q9GZR1 | AID 2599, 2010 | inhibition, % at 10 µM;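 active means inhibition above about 50% at the single tested dose, limit read from the data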;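 further: plate controls were DMSO wells with enzyme for no effect and DMSO wells lacking enzyme for full effect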
Target sequence (Q9GZR1 628-1112 limits assumed): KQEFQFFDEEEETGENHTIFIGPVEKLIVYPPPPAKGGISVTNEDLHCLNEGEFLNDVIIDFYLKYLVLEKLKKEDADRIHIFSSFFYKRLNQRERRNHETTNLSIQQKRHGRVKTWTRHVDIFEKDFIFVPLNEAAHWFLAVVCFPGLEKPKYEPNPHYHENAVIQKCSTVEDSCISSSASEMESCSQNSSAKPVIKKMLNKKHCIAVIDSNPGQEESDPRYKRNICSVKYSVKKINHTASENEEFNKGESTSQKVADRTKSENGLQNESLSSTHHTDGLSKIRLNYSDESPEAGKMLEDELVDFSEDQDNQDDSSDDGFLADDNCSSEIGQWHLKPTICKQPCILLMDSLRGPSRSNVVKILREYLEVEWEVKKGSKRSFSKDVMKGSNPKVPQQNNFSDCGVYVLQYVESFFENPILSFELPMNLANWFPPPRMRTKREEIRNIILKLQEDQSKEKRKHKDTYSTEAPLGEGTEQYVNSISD
SENP1 FRET inh: human SENP1 catalytic domain inhibitors, primary screen, biochemical, FRET, uHTS. recombinant SENP1 catalytic domain, CyPet-SUMO1-YPet FRET cleavage. AID 624204, 2012. Sentrin-specific protease 1 (Homo sapiens), Q9P0U3. actives 0.21% (n = 360,000). inhibition, % at 10 µM;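 active means inhibition at least 30% at 10 µM, raw YFP signal under a set limit, fluorescence ratio 0.5 to 1.5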;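 further: 0% = enzyme with DMSO and 100% = no enzyme wells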
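System: Recombinant human SENP1 catalytic domain, His6-tagged | Incubation: Enzyme reaction for 50 min at room temperature, dark | Medium: Tris pH 8 with BME, BSA, NP40 and catalase | Also added: 25 nM SUMO1 FRET substrate | Compound: 10 µM single point, 0.5% DMSO | Measured by: FRET fluorescence in CFP and YFP emission channels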
SENP8 conf: SENP8 protease inhibitors, retest, confirmation, biochemical, luminescence, single concentration | actives 40% (n = 6,200) | Recombinant SENP8, Z-RLRGG-aminoluciferin luminescence, 60 min | AID 488912, 2010 | inhibition, % at 12.5 µM | shares compounds with SENP7 inh;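 active means mean inhibition across replicates above about 50%, limit read from the data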
SENP6 confirm: SENP6 protease inhibitors, confirmation, biochemical, luminescence, single concentration. shares compounds with SENP7 inh. recombinant SENP6, Z-RLRGG-aminoluciferin luminescence. inhibition, % at 12.5 µM. actives 58% (n = 6,200). AID 488915, 2010
SENP7 conf: SENP7 protease inhibitors, retest, confirmation, biochemical, luminescence, single concentration. AID 488917, 2010. inhibition, % at 12.5 µM. recombinant SENP7, Z-RLRGG-aminoluciferin luminescence, 40 min. actives 69% (n = 6,200). shares compounds with SENP7 inh
Casp3 select: caspase-3 protease inhibitors, confirmation, selectivity assay for SENP inhibitor project, biochemical, single concentration; shares compounds with SENP7 inh; purified caspase-3, Z-DEVD-aminoluciferin luminescence, 60 min; inhibition, % at 12.5 µM; actives 60% (n = 6,200);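 active means mean inhibition above about 50%, limit read from the data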;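 further: plate controls were enzyme with DMSO for no effect and wells without caspase-3 for full effect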
SENP luc ctr: interferes with luciferase luminescence in SENP counter-screen; shares compounds with SENP7 inh; Pre-incubated SENP8/Z-RLRGG-aminoluciferin, luciferase luminescence interference; inhibition, % at 12.5 µM; actives 39% (n = 6,200); AID 488919;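 active means mean inhibition above about 50% when retested at one dose, limit read from the data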;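 further: plate controls were DMSO wells with completed reaction for no effect and substrate without enzyme for full effect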
An asterisk follows results filed as active; i = inactive; / = not tested or not shown.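 How the source made its calls, unless noted: active means mean inhibition above about 50% in the one-dose retest (limit read from the data); inactive means the rest.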

SMILES	SENP8 block-1	SENP7 inh	HSP90 refold inh	SENP8 block-2	SENP6 inh	SENP1 FRET inh	SENP8 conf	SENP6 confirm	SENP7 conf	Casp3 select	SENP luc ctr
CCCCc1ccc(-c2nc(-c3ccncc3)no2)cc1	0	90*	-6	83*	21	2	11	11	9	-5	2
N#CC(c1ccccc1)c1ccc2c(C(F)(F)F)cc(C(F)(F)F)nc2n1 (stereo not drawn)	32	-7	3	-9	-3	-13	/	/	/	/	/
COc1cc(SC)ccc1C(=O)Nc1ccc2c(c1)OCO2	-6	/	7	/	/	-1	/	/	/	/	/
CCOC(=O)c1cccc(-c2ccc(C=O)o2)c1	11	-1	-1	1	28	-2	/	/	/	/	/
Cc1nn(C)cc1C(C)NC(=O)c1cc(COc2ccc(F)c(F)c2)on1 (stereo not drawn)	16	5	-1	0	9	4	/	/	/	/	/
c1ccc(CSc2ccc(-c3ccco3)nn2)cc1	-3	18	-1	19	60*	5	21	54*	79*	52*	10
O=C(Nc1cccs1)Nc1ccccc1Br	5	40	-1	22	50*	-1	31	46	75*	41	17
C[C@@H]1CN([C@@H](C)CO)C(=O)CCCn2nncc2CO[C@@H]1CN(C)S(=O)(=O)c1cn(C)cn1	-3	/	/	/	/	0	/	/	/	/	/
Cc1cccc(NC(=S)NNC(=O)c2sccc2C)c1	-14	65*	0	43	83*	-1	56*	56*	75*	67*	64*
O=C1c2cccc(O)c2C(=O)c2c(O)cc(CO)cc21	/	2	/	10	28	/	/	/	/	/	/
Cn1c(=O)c2c(O)c(Cc3ccccc3)c(=O)[nH]c2n(C)c1=O	7	29	3	4	61*	-3	42	39	66*	64*	8
CC(C)[C@H](NS(=O)(=O)c1ccccc1)C(=O)Nc1nccs1	6	-14	/	3	-4	1	/	/	/	/	/
COCC1CCN(Cc2nc(-c3cccs3)no2)C1 (stereo not drawn)	6	2	3	-5	-9	-1	/	/	/	/	/
CSc1ccccc1-c1nnc(-c2ccccc2)o1	-212	83*	6	74*	84*	-2	66*	81*	96*	78*	62*
Cc1nn(-c2ccccc2)c(C)c1C(=O)OCC(=O)Nc1ccccc1	-1	81*	/	75*	83*	2	77*	76*	94*	83*	74*
CC(OC(=O)CCCN=C1NS(=O)(=O)c2ccccc21)C(=O)NC1CCCCC1C (stereo not drawn)	-6	-4	-7	3	-12	2	/	/	/	/	/
COc1cccc(NC(=O)Nc2ccc3nsnc3c2)c1	-123	-10	-2	44	50*	2	57*	52*	77*	38	54*
CCS(=O)(=O)Nc1ccc(-c2nc3cccnc3s2)cc1	-402	53*	36*	64*	73*	-113	75*	73*	94*	86*	78*
Cc1ccc(N2C(=O)c3ccccc3C2Nc2ccccc2F)nc1 (stereo not drawn)	9	13	-3	-2	-15	2	/	/	/	/	/
C/C(Cl)=C\Cn1c(O)c(N=NC(N)=S)c2cc(Br)ccc21	17	-4	-5	-9	-13	5	/	/	/	/	/
CCCS(=O)(=O)NC(=O)C1(C)CCN(C(=O)c2ccc(SC(F)(F)F)cc2)C1 (stereo not drawn)	11	/	/	/	/	0	/	/	/	/	/
Cc1c([N+](=O)[O-])c(C(=O)Nc2ccc3c(c2)OCCO3)nn1C	12	73*	-2	42	75*	1	68*	66*	87*	89*	72*
CC(=O)c1cc(O)c2ccccc2c1O	-18	8	6	27	60*	-27	1	10	-2	-2	1
CN1CCN(c2ccc(-c3cccc(NC(=O)COc4ccc(Cl)cc4Cl)c3)nn2)CC1	1	67*	/	19	31	-7	18	20	21	18	17
O=C(/C(C=Nc1ccc(F)cc1)=C(/O)c1ccco1)C(F)(F)F	-117	79*	-3	47	77*	-60	-2	4	12	36	29
SMILES	SENP8 block-1	SENP7 inh	HSP90 refold inh	SENP8 block-2	SENP6 inh	SENP1 FRET inh	SENP8 conf	SENP6 confirm	SENP7 conf	Casp3 select	SENP luc ctr
O=C(Nc1nnc(CSCc2ccccc2F)s1)c1cccc([N+](=O)[O-])c1	-19	4	-2	25	56*	-7	10	6	2	7	1
Cc1ccc(CSc2ccc(-c3ccco3)nn2)cc1	0	68*	-1	-1	84*	4	33	77*	96*	69*	30
Cc1ccc2oc(-c3ccccc3)nc2c1	-28	93*	-5	88*	95*	-2	-5	75*	100*	46	9
OC(c1ccc(Cl)c(Cl)c1)c1ncc(-c2ccccc2Cl)[nH]1 (stereo not drawn)	2	/	/	/	/	1	/	/	/	/	/
CCOc1ccc(C(=O)Nc2ccccc2C(=O)O)cc1	8	16	7	31	61*	2	77*	72*	94*	85*	78*
O=[N+]([O-])c1ccc2nc(-c3ccccc3)n(OCc3ccc(Cl)cc3)c2c1	15	84*	-4	66*	86*	4	11	11	11	11	0
CC1CCC(C(C)C)C(OC(=O)CSc2n[nH]c(=O)[nH]c2=O)C1 (stereo not drawn)	5	-4	-3	51*	0	1	-3	5	9	3	-9
CN(C)c1ccc(C(=O)c2ccc(O)cc2O)cc1	31	42	2	49	67*	1	54*	51*	83*	46	60*
